Assay outcomes (PubChem)
The list is not random: actives were taken first. Their share in the collection is about 0.75%.
ASAP1 inh – ASAP1 ArfGAP inhibition | 360,000 compounds, 0.19% hits | AID 624377 | ASAP1-stimulated ARF1 GTP hydrolysis, GDP FP detection | Q9ULH1 | inhibition, % at 16.5 µM; in the data active = inhibition above about 25%;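 also: 0% = vehicle with enzyme and substrate and 100% = no enzyme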
ARFGAP1 inhibitor – rat ARFGAP1 inhibition | Q62848 | 360,000 compounds, 0.26% hits | Arfgap1-stimulated ARF1 GTP hydrolysis, GDP FP detection | inhibition, % at 16.5 µM;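 active = inhibition above a per-plate limit, mean inhibition of low control wells plus 3 SD, cut at about 25% in these data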;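 also: 0% = DMSO wells with enzyme and 100% = wells lacking Arfgap1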
Target sequence (Q62848 1-136 limits assumed): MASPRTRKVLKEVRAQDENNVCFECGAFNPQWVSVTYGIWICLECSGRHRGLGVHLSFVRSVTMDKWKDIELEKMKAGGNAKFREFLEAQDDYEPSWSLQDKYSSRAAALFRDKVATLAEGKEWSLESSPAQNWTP
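System: truncated rat Arfgap1 GAP domain / Benchmarks: high control wells lacking Arfgap1, low control full reaction with DMSO / Times: compound-enzyme preincubation 20 min, reaction 120 min, detection 60 min, 25 °C / Repeats: one replicate per compound / Also added: human ARF1(Δ1-17)-GTP substrate / Measured by: Tracer-displacement fluorescence polarization with EDTA stop, 620/688 nm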
EBNA-1 inhibitor – blocks EBNA-1 binding to DNA | EBNA-1 DNA binding, fluorescence polarization | inhibition, % at 14.8 µM | 300,000 compounds, 0.34% hits | AID 1950; in the data active = inhibition above about 28%
ZTA DNA inh – ZTA (EBV) inhibition in EBNA-1 counter-screen; P03206; inhibition, % at 11 µM; ZTA-DNA binding, fluorescence polarization; AID 2234; 320,000 compounds, 0.15% hits; in the data active = inhibition above about 33%
Target sequence (P03206 whole entry, looked up): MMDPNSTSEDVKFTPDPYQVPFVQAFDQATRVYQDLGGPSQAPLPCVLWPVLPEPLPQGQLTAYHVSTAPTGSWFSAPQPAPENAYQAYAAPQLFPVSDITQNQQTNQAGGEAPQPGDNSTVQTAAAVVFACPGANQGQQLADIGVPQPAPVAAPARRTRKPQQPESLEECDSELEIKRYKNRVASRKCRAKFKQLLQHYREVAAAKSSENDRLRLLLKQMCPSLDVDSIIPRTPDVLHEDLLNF
ARFGAP1 confirm – rat ARFGAP1 inhibition, confirmed | inhibition, % at 16.5 µM | shares compounds with ARFGAP1 inhibitor | 890 compounds, 30% hits | ARFGAP1-stimulated ARF1 GTP hydrolysis, GDP tracer FP;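 active = average inhibition over triplicates above the hit cutoff set in the earlier primary screen, cut at about 25% in these data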;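 also: 0% = Arfgap1 plus ARF1-GTP with DMSO and 100% = wells lacking Arfgap1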
Numbers without * were called inactive; / = no result given; ! = repeats disagree.

SMILES	ASAP1 inh	ARFGAP1 inhibitor	EBNA-1 inhibitor	ZTA DNA inh	ARFGAP1 confirm
COc1ccc(S(=O)(=O)NCC2CCC(C(=O)N3CCC4(CC3)OCCO4)CC2)cc1 (configuration not stated)	0	35*	/	/	-7
O=C(Nc1ccc(OC(F)(F)F)cc1)C1CCCN(C(=O)c2ccc(Cl)cc2)C1 (configuration not stated)	14	25*	/	-12	6
O=C(NC(=S)Nc1ccc2c(c1)OCCO2)c1ccccc1	-7	25*	8	2	2
COc1ccc(S(=O)(=O)NCC2CCCN(C(=O)C3CCCC3)C2)cc1 (configuration not stated)	7	8	-16	1	/
Cc1ccc(C2NC(=O)c3n[nH]c(C(C)C)c32)cc1 (configuration not stated)	8	6	/	/	/
O=C(NNC(=O)c1cccc(S(=O)(=O)N2CCN(c3ccccc3)CC2)c1)c1ccc(Cl)cc1	-10	25*	-1	-1	4
Cc1cc(=O)oc2cc(OCc3ccc(C(=O)OCC(=O)Nc4ccccc4OC(F)F)cc3)ccc12	15	42*	19	10	50*
Cc1ccc(-c2[nH]nc(N)c2N=Nc2cccc(Cl)c2C)cc1	2	6	/	/	/
S=C(NCc1cccnc1)Nc1cc(Cl)cc(Cl)c1	1	25*	-12	11	1
c1cnc2c(c1)ccc1cccnc12	-5	6	0	7	/
CCOC(=O)CN1C(=O)N(c2ccc(OC)cc2)[C@H]2CC3c4ccccc4C[C@]3(C)[C@@H](C(=O)N(C)C3CCCCC3)C[C@H]21 (some centres not stated)	-4	9	/	/	/
COC(=O)C1=C(C(=O)OC)C2CCCC1C1N=NN(c3ccccc3)C21 (configuration not stated)	-5	-3	/	/	/
O=C(CSc1nnc(SCc2cccc3ccccc23)s1)N/N=C/c1c[nH]c2ccccc12	-2	32*	6	-3	17
O=C(NCCc1nc2ccccc2[nH]1)c1cccc(Br)c1	-3	25*	4	10	-2
O=C(CCNC(=O)c1ccc(Cl)cc1)Nc1ccc(S(=O)(=O)N2CCOCC2)cc1	16	7	/	9	/
NS(=O)(=O)c1ccc(Nc2ccc3cc(S(=O)(=O)N4CCCCC4)ccc3n2)cc1	24	47*	-17	-11	52*
O=C(/C=C/c1ccccc1)Nc1nc(-c2ccncc2)cs1	4	35*	25	7	62*
O=C1c2c(O)cccc2C(C2OC(CO)[C@@H](O)[C@H](O)[C@H]2O)c2cc(CO)cc(O)c21 (some centres not stated)	6	7	/	-7	/
O=C(NCCc1ccc(F)cc1)c1cccc(NC(=O)c2ccccc2)c1	13	37*	-13	-13	3
c1ccc2c(N3CCCCC3)ncnc2c1	-5	27*	-8	-12	-2
COc1ccc(/C(C)=N/NC(=O)c2sccc2-n2cccc2)cc1	7	29*	2	0	11
C=C(C)C(=O)OCC(O)COc1ccc(C(C)(C)c2ccc(OCC(O)COC(=O)C(=C)C)cc2)cc1 (configuration not stated)	6	32*	-14	6	14
CCOc1cc(/C=C2\SC(=N)N(c3nccs3)C2=O)ccc1OCCN1CCOCC1	6	39*	-1	-8	43*
CCCOc1ccc(/C=N/NC(=O)c2ccc(Cn3cc([N+](=O)[O-])cn3)o2)cc1	23	26*	-6	5	33*
Nc1cc(=O)[nH]c(SCC(=O)Nc2cc(Cl)cc(Cl)c2)n1	7	-5	12	-6	/
SMILES	ASAP1 inh	ARFGAP1 inhibitor	EBNA-1 inhibitor	ZTA DNA inh	ARFGAP1 confirm
COc1ccccc1CCn1cnc(-c2cccc(Br)c2)c1C(C)C	-8	-3	/	/	/
Cc1cc(NC(=O)NC(=O)c2ccccc2NC(=O)CN(C)C)ccc1Oc1ncc(Br)cn1	5	31*	/	/	6
COc1ccc([N+](=O)[O-])cc1NC(=S)NC(C)=O	-4	-7	7	-3	/
Cc1cccc(Nc2ncccc2C(=O)NCc2cccs2)c1C	8	26*	-10	17	7
COc1ccc(NC(=O)COC(=O)c2c3c(nc4ccccc24)CCCC3)cc1Cl	0	27*	1	4	14
O=[N+]([O-])c1cccc(-n2cc3ccc([N+](=O)[O-])cc3n2)c1	18	40*	/	-3	45*
COc1cc(/C=N/Nc2ncnc3sc4c(c23)CCC4)ccc1O	19	26*	/	/	11
COc1ccc(NS(=O)(=O)c2cccc(C(=O)N/N=C(\C)c3ccc(-n4ccnc4)cc3)c2)cc1	10	9	-6	-5	/
O=C(NCC1CCN(c2ccc(S(=O)(=O)N3CCOCC3)cc2)CC1)c1ccc(Cl)cc1	-8	26*	-5	-7	2
